Published values from different studies.
Lines come from different studies, so protocols differ.
PKN1: Serine/threonine-protein kinase N1 (PKN1, Homo sapiens, UniProt Q16512)
Adora1: Adenosine receptor A1 (Adora1, Rattus norvegicus, UniProt P25099)
CA9: Carbonic anhydrase 9 (CA9, Homo sapiens, UniProt Q16790)
gyrB: DNA gyrase subunit B (gyrB, Escherichia coli, UniProt P0AES6)
Melanocortin receptor 5: Melanocortin receptor 5 (Mus musculus, UniProt P41149)

| Structure (SMILES) | target | test | setting | endpoint | value |
| --- | --- | --- | --- | --- | --- |
| CC(C)NC[C@@H](C(=O)N1CCN(c2ncnc3c2[C@H](C)C[C@H]3O)CC1)c1ccc(Cl)cc1 | PKN1 | enzyme activity, inhibitor |  | IC50 | 30 nM |
| CN1CCCn2c1nc1c2c(=O)n(C)c(=O)n1C | Adora1 | ligand displacement, radioligand | cell membranes | Ki | > 25000 nM |
| Cc1cc(C(=O)Nc2ccccc2C(=O)NCc2cn(C)nn2)c(C)n1Cc1ccc(S(N)(=O)=O)cc1 | CA9 | enzyme activity, inhibitor |  | IC50 | 38.9 nM |
| CNc1cccc2cc(C(=O)Nc3ccc(CC(=O)O)cc3)c(=O)[nH]c12 | gyrB | binding, ITC |  | Kd | 4.7 nM |
| CSCC[C@H](N)C(=O)NCC(=O)N[C@@H](Cc1c[nH]cn1)C(=O)N[C@@H](Cc1ccccc1)C(=O)N[C@@H](CCCNC(=N)N)C(=O)N[C@@H](Cc1c[nH]c2ccccc12)C(=O)N[C@@H](CC(=O)O)C(=O)N[C@@H](CCCNC(=N)N)C(=O)N[C@@H](Cc1ccccc1)C(=O)NCC(=O)O | Melanocortin receptor 5 | reporter gene, agonist |  | EC50 | 94 nM |
| CCCN1CCCn2c1nc1c2c(=O)n(C)c(=O)n1C | Adora1 | ligand displacement, radioligand | cell membranes | Ki | 3870 nM |
| CNc1cccc2cc(C(=O)Nc3cccc(C(=O)O)c3)c(=O)[nH]c12 | gyrB | binding, ITC |  | Kd | 23 nM |
| Cc1cnc(-c2ccc(-c3ccc(NC(=O)Nc4c(F)cc(F)cc4F)cc3F)c3c2C(=O)NC3)[nH]1 | Tyrosine-protein kinase HCK (HCK, Homo sapiens, UniProt P08631) | binding, competition with immobilised ligand |  | Kd | 18 nM |
| CNc1cccc2cc(C(=O)NCCc3cccc(C(=O)O)c3)c(=O)[nH]c12 | gyrB | binding, ITC |  | Kd | 23 nM |
| NS(=O)(=O)c1cc(CNC(=O)N(Cc2ccc(O)cc2)CC2CC2)ccc1F | CA9 | enzyme activity, inhibitor |  | IC50 | 1200 nM |
| CCCCNc1ncc2c(-c3ccc(CN4CCN(C)CC4)cc3)cn([C@H]3CC[C@H](O)CC3)c2n1 | PKN1 | enzyme activity, inhibitor |  | IC50 | 53 nM |
| CNc1cccc2cc(C(=O)Nc3cccc(CC(=O)O)c3)c(=O)[nH]c12 | gyrB | binding, ITC |  | Kd | 37 nM |
| Cc1nn(-c2ccccc2)c(C)c1C1COCCN1C(=O)c1ccc(Cl)c(S(N)(=O)=O)c1 (centres unmarked) | CA9 | enzyme activity, inhibitor |  | IC50 | 155 nM |
| CN(Cc1ccc(C(=O)O)cc1NC(=O)c1cc2ccccc2[nH]c1=O)C1CCCCC1 | gyrB | binding, ITC |  | Kd | 3900 nM |
| N=C(N)NCCC[C@H](N)C(=O)N[C@@H](Cc1ccccc1)C(=O)NCC(=O)O | Melanocortin receptor 5 | reporter gene, agonist |  | EC50 | > 100000 nM |
| C=CCN1CCCn2c1nc1c2c(=O)n(C)c(=O)n1C | Adora1 | ligand displacement, radioligand | cell membranes | Ki | 4400 nM |
| O=C(Nc1ccc(N2C(=O)c3ccccc3C2=O)c(Cl)c1)c1ncccc1O | Metabotropic glutamate receptor 4 (GRM4, Homo sapiens, UniProt Q14833) | calcium signal, agonist |  | EC50 | 130 nM |
| Cn1cc(-c2ccc(N3CCN(C(=O)c4ccc(S(N)(=O)=O)c(Br)c4)CC3)c3cc[nH]c23)nn1 | CA9 | enzyme activity, inhibitor |  | IC50 | 12.9 nM |

| Structure (SMILES) | target | test | setting | endpoint | value |
| --- | --- | --- | --- | --- | --- |
| CC(C)N1CCCn2c1nc1c2c(=O)n(C)c(=O)n1C | Adora1 | ligand displacement, radioligand | cell membranes | Ki | > 25000 nM |
| COc1ccc(-c2nsc(NC(=O)[C@@H]3C[C@H]3C)c2C)cc1 | Metabotropic glutamate receptor 1 (GRM1, Homo sapiens, UniProt Q13255) | calcium signal, agonist |  | EC50 | > 25000 nM |
| Cc1cc(Nc2nc(N[C@@H](C)c3ccc(F)cc3)c(C#N)cc2F)n[nH]1 | PKN1 | enzyme activity, inhibitor |  | IC50 | 213 nM |
| Cc1ccc(C)c(OCCCC(C)(C)C(=O)O)c1 | Peroxisome proliferator-activated receptor alpha (Ppara, Mus musculus, UniProt P23204) | reporter gene, agonist, luciferase |  | EC50 | 111000 nM |
| CCCC[C@H](NC(=O)[C@@H](NC(=O)[C@@H](N)Cc1ccc(O)cc1)C(C)C)C(=O)NCC(=O)N[C@@H](Cc1c[nH]cn1)C(=O)N[C@@H](Cc1ccccc1)C(=O)N[C@@H](CCCNC(=N)N)C(=O)N[C@H](Cc1c[nH]c2ccccc12)C(=O)N[C@@H](CC(=O)O)C(=O)N[C@@H](CCCNC(=N)N)C(=O)N[C@@H](Cc1ccccc1)C(=O)NCC(=O)O | Melanocortin receptor 5 | reporter gene, agonist |  | EC50 | 10 nM |
| NS(=O)(=O)c1cc(C(=O)Nc2ccc(NC(=O)CCN3CCCCC3)cc2)ccc1Cl | CA9 | enzyme activity, inhibitor |  | IC50 | 160 nM |
| CCCCn1c(=O)c2[nH]c(C34CC5CC(CC3C5)C4)nc2n(CCCO)c1=O | Adora1 | ligand displacement, radioligand | cell membranes | Ki | 0.368 nM |
| CSCC[C@H](NC(=O)[C@@H](NC(=O)[C@@H](N)Cc1ccc(O)cc1)C(C)C)C(=O)NCC(=O)N[C@@H](Cc1c[nH]cn1)C(=O)N[C@@H](Cc1ccccc1)C(=O)N[C@@H](CCCNC(=N)N)C(=O)N[C@@H](Cc1c[nH]c2ccccc12)C(=O)N[C@@H](CC(=O)O)C(=O)O | Melanocortin receptor 5 | reporter gene, agonist |  | EC50 | 73 nM |
| CCCN1CCN(c2ccc(-c3cncc(Cl)c3N3CCC4(CCNC4=O)CC3)cc2)CC1 | NUAK family SNF1-like kinase 2 (NUAK2, Homo sapiens, UniProt Q9H093) | cell-free assay | lysate | Kd | 23300 nM |
| CSCC[C@H](NC(=O)[C@@H](N)Cc1ccc(O)cc1)C(=O)N[C@@H](Cc1c[nH]cn1)C(=O)N[C@@H](Cc1ccccc1)C(=O)N[C@@H](CCCNC(=N)N)C(=O)N[C@@H](Cc1c[nH]c2ccccc12)C(=O)N[C@@H](Cc1ccccc1)C(=O)O | Melanocortin receptor 5 | reporter gene, agonist |  | EC50 | 1100 nM |
| CC(NC(=O)C(C)N1CCN(C(=O)c2cccc(O)c2)CC1)c1ccc(S(N)(=O)=O)cc1 (centres unmarked) | CA9 | enzyme activity, inhibitor |  | IC50 | 750 nM |
| CSCC[C@H](NC(=O)[C@@H](NC(=O)[C@@H](N)Cc1ccc(O)cc1)C(C)C)C(=O)NCC(=O)N[C@@H](Cc1c[nH]cn1)C(=O)N[C@@H](Cc1ccccc1)C(=O)N[C@@H](CCCNC(=N)N)C(=O)N[C@@H](Cc1c[nH]c2ccccc12)C(=O)N[C@@H](CC(=O)O)C(=O)N[C@@H](CCCNC(=N)N)C(=O)O | Melanocortin receptor 5 | reporter gene, agonist |  | EC50 | 62 nM |
| Cc1cc2nc3c(=O)[nH]c(=O)nc-3n(C[C@H](O)[C@H](O)[C@H](O)COP(=O)(O)OP(=O)(O)OC[C@H]3O[C@@H](n4cnc5c(N)ncnc54)[C@H](O)[C@@H]3O)c2cc1C | RNA-binding protein 14 (Homo sapiens, UniProt Q96PK6) | binding | lysate | Kd | 32 nM |
| N=C(N)NCCC[C@H](NC(=O)[C@H](CC(=O)O)NC(=O)[C@H](Cc1c[nH]c2ccccc12)NC(=O)[C@H](CCCNC(=N)N)NC(=O)[C@H](Cc1ccccc1)NC(=O)[C@H](Cc1c[nH]cn1)NC(=O)CN)C(=O)N[C@@H](Cc1ccccc1)C(=O)NCC(=O)O | Melanocortin receptor 5 | reporter gene, agonist |  | EC50 | 290 nM |
| NS(=O)(=O)c1ccc(NC(=S)N2CCN(C(=O)c3ccco3)CC2)cc1 | CA9 | enzyme activity, inhibitor |  | IC50 | 37.2 nM |
| N=C(N)NCCC[C@H](NC(=O)[C@@H](N)CC(=O)O)C(=O)N[C@@H](Cc1ccccc1)C(=O)O | Melanocortin receptor 5 | reporter gene, agonist |  | EC50 | > 100000 nM |
| NS(=O)(=O)c1cccc(NC(=O)CCN2CCC(c3cccc4[nH]ccc34)CC2)c1 | CA9 | enzyme activity, inhibitor |  | IC50 | 11000 nM |
